Assay results from ChEMBL document CHEMBL1157169, “A class of novel nitronyl nitroxide labeling basic and acidic amino acids: synthesis, application for preparing ESR optionally labeling peptides, and bioactivity investigations” (Bioorg Med Chem, 2008).
Where a SMILES comes first, the peptide text is derived from it. The star is where a group is joined. X2 = CC1(C)N(O)C(c2ccc(OCC(=O)*)cc2)=[N+]([O-])C1(C)C

What was measured:
PC-12 [1] = assay: Radical scavenging activity in rat PC12 cells assessed as inhibition of nitric oxide radical-induced cell damage by MTT assay; assay type: functional, cell-based
How it was run: (§1)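 PC12 cells grown in DMEM with 10% heat-inactivated horse serum, 5% FBS and 1.0 mM pyruvate at 37 °C, 5% CO2. Seeded at 20,000 cells/well on poly-L-lysine and attached 24 h. Pretreated 1 h with 12.5–200 µM compound. Damage induced by SNP 2 mM for 2 h (NO), H2O2 1 mM for 1 h, or H2O2 1 mM/Fe(II) 30 µM for 1 h (·OH). Media replaced, cells incubated 14 h, survival measured by MTT.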

PC-12 [2] = assay: Radical scavenging activity in rat PC12 cells assessed as inhibition of hydrogen peroxide radical-induced cell damage by MTT assay; assay type: functional, cell-based; how it was run: as §1
PC-12 [3] = assay: Radical scavenging activity in rat PC12 cells assessed as inhibition of hydroxyl radical-induced cell damage by MTT assay; assay type: functional, cell-based; how it was run: as §1
Aorta [4] = assay: Nitric oxide radical scavenging activity in rat aortic strip assessed as inhibition of acetylcholine-induced vasorelaxation at 10 uM; assay type: functional, tissue-based
Aorta [5] = assay: Nitric oxide radical scavenging activity in rat aortic strip assessed as inhibition of acetylcholine-induced vasorelaxation at 1 uM; assay type: functional, tissue-based
Aorta [6] = assay: Nitric oxide radical scavenging activity in rat aortic strip assessed as inhibition of acetylcholine-induced vasorelaxation at 100 uM; assay type: functional, tissue-based
[7] = Aqueous stability assessed as decomposition time at pH 2.0; assay type: physicochemical; details: buffer
How it was run: (§2)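 Each sample dissolved in aqueous solution at pH 2.0, 7.4 or 11.5 (final 10^-2 mM) and held at room temperature for up to 200 h. Decomposition followed by TLC (CHCl3/CH3OH, 20:1). Value is the time at which decomposition appeared.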

[8] = Aqueous stability assessed as decomposition time at pH 7.4; assay type: physicochemical; details: buffer; how it was run: as §2
[9] = Aqueous stability assessed as decomposition time at pH 11.5; assay type: physicochemical; details: buffer; how it was run: as §2
Blood [10] = assay: Inhibition of 10 uM adenosine diphosphate-induced platelet aggregation in rabbit blood; assay type: functional, Oryctolagus cuniculus
How it was run: (§3)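 Platelet-rich plasma made by centrifuging normal rabbit blood anticoagulated with sodium citrate (3.8% final). Platelets adjusted to 2×10^5/µl with autologous plasma. Aggregation induced by PAF or ADP (final 10^-5–10^-7 M) and read by turbidimetry in an aggregometer. Maximal aggregation rate (Am%) taken as peak height of the curve.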

Blood [11] = assay: Inhibition of 1 uM adenosine diphosphate-induced platelet aggregation in rabbit blood; assay type: functional, Oryctolagus cuniculus; how it was run: as §3
Blood [12] = assay: Inhibition of 0.1 uM adenosine diphosphate-induced platelet aggregation in rabbit blood; assay type: functional, Oryctolagus cuniculus; how it was run: as §3
Blood [13] = assay: Inhibition of 10 uM platelet activating factor-induced platelet aggregation in rabbit blood; assay type: functional, Oryctolagus cuniculus; how it was run: as §3
Blood [14] = assay: Inhibition of 1 uM platelet activating factor-induced platelet aggregation in rabbit blood; assay type: functional, Oryctolagus cuniculus; how it was run: as §3
Blood [15] = assay: Inhibition of 0.1 uM platelet activating factor-induced platelet aggregation in rabbit blood; assay type: functional, Oryctolagus cuniculus; how it was run: as §3
Rattus norvegicus [16] = assay: Antithrombotic activity in Wistar rat assessed as wet thrombus weight at 5 umol/kg; assay type: functional
How it was run: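 Male Wistar rats (250–300 g) anesthetized with pentobarbital sodium (80.0 mg/kg, ip). The right carotid artery and left jugular vein were cannulated via a polyethylene tube containing a thread, filled with NS or compound dissolved in NS (vehicle NS). Blood shunted 15 min. The thread was weighed wet, then after 2 weeks in a desiccator weighed dry. n = 10, ANOVA.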

Rattus norvegicus [17] = assay: Antithrombotic activity in Wistar rat assessed as dry thrombus weight at 5 umol/kg

Time [7] [h] | Time [8] [h] | Time [9] [h] | Compound | EC50 (PC-12 [1]) [µM] | EC50 (PC-12 [2]) [µM] | EC50 (PC-12 [3]) [µM] | inhibition (Aorta [4]) [%] | inhibition (Aorta [5]) [%] | inhibition (Aorta [6]) [%] | inhibition (INH) (Blood [10]) [%] | inhibition (INH) (Blood [11]) [%] | inhibition (INH) (Blood [12]) [%] | inhibition (INH) (Blood [13]) [%] | inhibition (INH) (Blood [14]) [%] | inhibition (INH) (Blood [15]) [%] | Activity (Rattus norvegicus [16]) [mg] | dry thrombus weight (Rattus norvegicus [17]) [mg]
 |  |  | CC1(C)N(O)C(c2ccc(OCCNC(=O)CC[C@H](N)C(=O)N[C@@H](CS)C(=O)NCC(=O)O)cc2)=[N+]([O-])C1(C)C | 37.8 | 47 | 54.9 |  |  |  |  |  |  |  |  |  |  | 
 |  |  | CC1(C)N(O)C(c2ccc(OCCNC(=O)CC[C@H](N)C(=O)N[C@H](CS)C(=O)NCC(=O)O)cc2)=[N+]([O-])C1(C)C |  |  |  | 72.2 | 25.9 | 97.3 |  |  |  |  |  |  |  | 
 |  |  | CC1(C)N(O)C(c2ccc(OCC(=O)NCCCC[C@H](N)C(=O)O)cc2)=[N+]([O-])C1(C)C | 90.6 | 29.9 | 98.8 | 72.3 | 25.4 | 98.6 |  |  |  |  |  |  |  | 
2 | 18 | 2.5 | CC1(C)N(O)C(C(=O)O)=[N+]([O-])C1(C)C |  |  |  | 25 | 1.7 | 34.3 |  |  |  |  |  |  |  | 
15 | 30 | 18 | CC1(C)N(O)C(c2ccco2)=[N+]([O-])C1(C)C |  |  |  | 20.2 | 1.6 | 44.4 |  |  |  |  |  |  |  | 
 |  |  | N=C(N)NCCC[C@H](N)C(=O)NCC(=O)N[C@@H](CC(=O)O)C(=O)N[C@@H](CO)C(=O)O |  |  |  | 4.3 | 2.9 | 8.9 | 51.5 | 39.62 | 16.6 | 53.69 | 36.47 | 22.03 | 27.9 | 4.22
 |  |  | CC1(C)N(O)C(c2ccc(OCC(=O)N[C@@H](CCCNC(=N)N)C(=O)O)cc2)=[N+]([O-])C1(C)C | 92.9 | 32.1 | 101 | 10.7 | 7.8 | 15.9 |  |  |  |  |  |  |  | 
 |  |  | CC(C)[C@H](NC(=O)[C@H](CC(=O)O)NC(=O)CNC(=O)[C@@H](N)CCCNC(=N)NC(=O)COc1ccc(C2=[N+]([O-])C(C)(C)C(C)(C)N2O)cc1)C(=O)O (H-R(X2)GDV-OH) | 93 | 32.8 | 102 | 72.8 | 26.2 | 96.6 | 50.2 | 39.6 | 16.38 | 50.26 | 32.8 | 19.88 | 26.11 | 4.18
 |  |  | CC(C)(C)OC(=O)N[C@@H](CCC(=O)NCCOc1ccc(C2=[N+]([O-])C(C)(C)C(C)(C)N2O)cc1)C(=O)O | 42.7 | 49.9 | 59 | 72.4 | 26 | 96.9 |  |  |  |  |  |  |  | 
> 200 | > 200 | > 200 | CC1(C)N(O)C(c2ccc(O)cc2)=[N+]([O-])C1(C)C | 40 | 49.1 | 56.9 | 73.1 | 26.1 | 99.2 | 49.28 | 50.39 | 49.01 | 54 | 52.45 | 53.04 | 38.9 | 6.8
 |  |  | CC1(C)N(O)C(c2ccc(OCCNC(=O)C[C@H](N)C(=O)O)cc2)=[N+]([O-])C1(C)C | 42.3 | 48.6 | 58.2 | 72.8 | 26.7 | 97.5 |  |  |  |  |  |  |  | 
 |  |  | N[C@@H](CCC(=O)O)C(=O)N[C@@H](CS)C(=O)NCC(=O)O (H-Glu-Cys-Gly-OH) |  |  |  | 5.2 | 3.2 | 9.2 |  |  |  |  |  |  |  | 

Compound | Time [7] [h] | Time [8] [h] | Time [9] [h] | EC50 (PC-12 [1]) [µM] | EC50 (PC-12 [2]) [µM] | EC50 (PC-12 [3]) [µM] | inhibition (Aorta [4]) [%] | inhibition (Aorta [5]) [%] | inhibition (Aorta [6]) [%] | inhibition (INH) (Blood [10]) [%] | inhibition (INH) (Blood [11]) [%] | inhibition (INH) (Blood [12]) [%] | inhibition (INH) (Blood [13]) [%] | inhibition (INH) (Blood [14]) [%] | inhibition (INH) (Blood [15]) [%] | Activity (Rattus norvegicus [16]) [mg] | dry thrombus weight (Rattus norvegicus [17]) [mg]
CC1(C)N(O)C(c2cccnc2)=[N+]([O-])C1(C)C | 15 | 30 | 18 |  |  |  | 16.6 | 1.7 | 48.6 |  |  |  |  |  |  |  | 
